The source of these data is PubChem BioAssay AID504383 (The Scripps Research Institute Molecular Screening Center, 2011).

The structures appear in SMILES notation. The campaign covered roughly 2,500 compounds. About 1,200 (48%) were called active. So high a share suggests a set chosen from earlier hits. This is one part of the list. Unmarked numbers belong to inactive results.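 The calls were made as follows: active = mean activation above the low control average plus 3 SD, as set in the primary screen (cut at about 12% in these data); inactive = the rest.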

The target in the assay is Troponin I, cardiac muscle (Homo sapiens) + Troponin T, cardiac muscle (Homo sapiens) + Troponin C, slow skeletal and cardiac muscles (Homo sapiens) (UniProt P19429+P45379+P63316). In words: calcium sensitizers of cardiac thin filaments – biochemical, IANBD-TnC fluorescence, triplicate, confirmation (AID 504383).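 Also: 0% = DMSO at 0.472 mM calcium and 100% = DMSO at 2.9 mM calcium.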 The note with it: IANBD-labeled cardiac RTF, Ca2+ sensitivity fluorescence; at 7.2 µM; stronger effect = higher value; scaled from EC20 to saturating calcium; tested at EC20 calcium, 0.472 mM. In short, it runs like this:
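System: Labelled thin filament complex | Technique: Filament fluorescence intensity | Benchmarks: Low control EC20 calcium, high control EC100 calcium | Timing: 15 min at 25 °C | Compound dosing: One dose, 7.2 µM nominal | Probe or stimulus: Ca2+ 0.472 mM, EC20 level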
`Cc1cc(S(=O)(=O)Nc2c(C)nn(C)c2C)c(Cl)cc1Cl`: the activation is 10.6%.
For the molecule `O=C(NCCOc1ccccc1Cl)C(=O)Nc1ccccc1`, the activation was 11.1%.
The value for `CCC1SC(=Nc2cccc(C)c2)NC1=O` (centres undefined) was 143% (active); that for `CCN1C(=O)[C@@H]2Cc3c([nH]c4ccccc34)C(c3ccc(OC)cc3)N2C1=S` (some centres undefined) was 6.48%; that for `Oc1[nH]c2ccc(Br)cc2c1N=Nc1ccc(F)cc1` was 22.7% (active).
Then `CSc1nc(C)nc(N/C=C(\C#N)S(=O)(=O)c2ccccc2Cl)n1`, with 6.97%.
In the case of `NC(=O)N/N=C/c1ccc(N2CCOCC2)s1`, the activation was 3.82%.
The value for `COc1ccc(C(=O)c2sc3nc(-c4ccccc4)ccc3c2N)cc1` was 85.5% (active).
`CCOc1cc(C2C(C#N)=C(N)OC(C)=C2C(C)=O)cc(Br)c1O` (centres undefined): the activation was 213% (active).
For `CCN1/C(=C/c2ccc3cc(C)ccc3[n+]2CC)Sc2cc(C)ccc21`, the activation was 2.46%.
As for `COc1ccc(OC)c(NC(=O)NCCc2cccc(Cl)c2)c1`, the activation is 5.54%.
For the molecule `Cc1ccccc1OCCC(=O)Nc1cc(S(=O)(=O)N2CCCCC2)ccc1N1CCN(C)CC1`, the activation was 16.9% (active).
For `Cn1cc(C2=C(c3ccc(Cl)cc3Cl)C(=O)NC2=O)c2ccccc21`, the activation was 32.9% (active).
Consider `COc1cccc(CNC(=O)CCC(=O)N2CC(C)Oc3ccccc32)c1OC` (centres undefined), for which the activation is 4.26%.
The value for `CCCCC1OC2(C)OC(=N)C1(C#N)C(C#N)(C#N)C2c1ccccc1` (centres undefined) was 8.3%; that for `CCOC(=O)c1sc(=NC(=O)c2cc(OC)c(OC)c(OC)c2)n(C)c1C` was 266% (active); that for `CC(=O)c1ccc2c(c1)c(C#N)c1ccccc1[n+]2[O-]` was 174% (active).
For `CC1(C)CC(=O)C(C=Nc2ccc(C(=O)c3ccccc3)cc2N=CC2=C(O)CC(C)(C)CC2=O)=C(O)C1`, the activation was 5.75%.
Then `CC(C)NC(=O)/C(C#N)=C/c1ccc(N(C)C)o1`, with 7.34%; and `O=C(O)c1cccc2c1-c1c(cccc1[N+](=O)[O-])C2`, with 1890% (active).
On to `CC(C)CN1CCC(C(=O)N2CCN(c3ccccc3F)CC2)CC1`, for which the activation was 4.79%.
The value for `Cc1ccc(Cn2c(O)c(N=NC(=S)Nc3ccccc3F)c3cc(S(=O)(=O)N4CCOCC4)ccc32)cc1` was 17.5% (active); that for `CCCc1cc(=O)[nH]c(SCC)n1` was 11.7% (active); that for `CCN(CC)S(=O)(=O)c1ccc2c(c1)nc(CCC(=O)Nc1ccc3c(c1)OCO3)n2C` was 8.98%.
Then `COc1cccc(/C=C/C(=C2\C(=O)N(c3ccccc3)N=C2C)c2ccc(Br)cc2)c1OC`, with 4.48%.
On to `CC(=O)c1ccc(C(=O)Nc2sc3c(c2C(N)=O)CCN(Cc2ccccc2)C3)cc1`, for which the activation was 2.38%.
On to `CC(C)(C)OC(=O)N1CCC(Cc2cc(-c3cccnc3)no2)(C(=O)O)CC1`, for which the activation was 15.8% (active).
As to `COc1ccc2ccccc2c1C(O)c1nccn1C` (centres undefined), the activation was 58% (active).
For the molecule `Cn1cccc1Cc1nnc(SCC(=O)Nc2ccc(F)cc2F)n1-c1ccc(F)cc1`, the activation was 7.53%.
On to `CN1C(=O)c2cccc3c(N(C)C)ccc(c23)C1=O`, for which the activation was 223% (active).
As for `N#C/C(=C/c1ccc(-c2ccccc2)o1)c1nc(-c2cccs2)cs1`, the activation was 105% (active).
Consider `Cc1cn(COC/C=C/c2ccccc2)c(=O)[nH]c1=O`, for which the activation is 81.1% (active).
For `Cc1cc2nc3c(=O)[nH]c(=S)[nH]c3nc2cc1NC(=O)C(F)(F)F`, the activation is 25.4% (active).
With `CCOc1ccc(NC(=O)COC(=O)CCN2C(=O)C3CC=CCC3C2=O)cc1OCC` (centres undefined), the activation was 8.79%.
For `C=CCN1C=CC(=C/C=C(/C#N)C(=O)OCC)C=C1`, the activation was 4.84%.
On to `COc1ccc(Cl)cc1NC(=O)CN(C)C(=O)c1ccc(N2CCCCCC2)c([N+](=O)[O-])c1`, for which the activation is 59.6% (active).
For `O=C1c2ccccc2-c2onc3ccc(Oc4ccccc4)c1c23`, the activation is 7.69%.
Regarding `O=C(NCCc1ccccc1)C1CCN(c2ncccn2)CC1`, the activation is 2.88%.
In the case of `CC(C)Oc1ccc(/C(O)=C2/C(=O)C(=O)N(CCN3CCNCC3)C2c2cccc([N+](=O)[O-])c2)cc1` (centres undefined), the activation is 6.36%.
The value for `O=C(c1ccccc1)c1ccc(O)cc1O` was 89.6% (active).
`CC(=O)c1cc(NC(=O)c2ccccc2)c(=O)oc1/C=C/N(C)C`: the activation was 11.2%.
Regarding `O=C1c2cccc3c(N4CCCCC4)ccc(c23)C(=O)N1c1cccc(O)c1`, the activation is 33.3% (active).
The value for `O=[N+]([O-])c1ccc(N/N=C/c2ccc(OCc3cccc4ccccc34)cc2)nc1` was 8.03%; that for `Cc1nn(Cc2c(F)c(F)c(F)c(F)c2F)c(C)c1NC(=O)c1nn(C)c(C)c1Br` was 9.42%.
Turning to `C[C@H](CO)N1C[C@H](C)[C@@H](CN(C)C(=O)Nc2ccccc2)Oc2ccc(NC(=O)Nc3ccc4c(c3)OCO4)cc2C1=O`, the activation is 9.67%.
Take `Cc1cccc2cc3c(N)c(C(=O)N4CCc5ccccc54)sc3nc12`: the activation is 7.08%.
Regarding `CCN1/C(=C\c2ccc3cc(C)ccc3[n+]2CC)Sc2cc(C)c(C)cc21`, the activation was 6.91%.
Take `COc1ccc(CNC(=O)c2cc3c(s2)CS(=O)C3)cc1` (centres undefined): the activation is 6.8%.
As for `CCOC(=O)CSc1nc2c(c(=O)n(C)c(=O)n2C)n1Cc1ccccc1F`, the activation was 1280% (active).
For the molecule `NC(=O)C1CCN(c2ccc3c(c2)S(=O)(=O)c2ccccc2C3=O)CC1`, the activation is 5.74%.
In the case of `COc1ccc(-c2c3c(=O)n(C)c(=O)n(C)c3cn2-c2cccc(OC)c2)cc1`, the activation was 1.1%.
Consider `CC(C)(CN1CCc2ccccc2C1)NS(=O)(=O)c1ccc(Cl)cc1`, for which the activation was 2.24%.
As to `O=[N+]([O-])c1ccc(C2=NN(c3ccccc3)C(c3ccco3)C2)cc1` (centres undefined), the activation was 1.19%.
Consider `O=C(CSc1nc2ccccc2s1)NNC(=S)Nc1ccccc1`, for which the activation was 482% (active).
Turning to `CC[n+]1c(/C=C/N(C)c2ccccc2)oc2ccc(F)cc21`, the activation was 14.5% (active).
For `N/C(COc1cc(Cl)cc(Cl)c1)=N\O`, the activation was 153% (active).
Then `COc1ccc(/C=C/C=C2\N=C(SC)SC2=O)cc1`, with 6.95%; and `Cc1ccc(-c2nc3ncccn3c2Nc2ccc3c(c2)OCCO3)o1`, with 230% (active); and `CN(C)CCCN1C(=O)c2cccc3c([N+](=O)[O-])ccc(c23)C1=O`, with 38.5% (active).
On to `CCN(CC)c1ccc2c(c1)OC(N)=C(C#N)C2c1cccnc1` (centres undefined), for which the activation was 15.4% (active).
The value for `CCC(CO)[n+]1c(C)cc(/C=C2\Sc3ccccc3N2Cc2ccccc2)cc1C` (centres undefined) was 3.94%; that for `NC(N)=NCc1cccc(I)c1` was 7.58%; that for `COCC(=O)NC1CCN(S(=O)(=O)c2cccc(C(C)=O)c2)CC1` was 14.3% (active).
For the molecule `COc1cc(CCCN2C(=S)NC[C@@H]2CC2CCCCC2)cc(OC)c1OC`, the activation is 88.2% (active).
Take `CCN(CC)c1ccc(/C=c2\sc3nnc(-c4ccccc4Cl)n3c2=O)cc1`: the activation is 72.8% (active).
As to `COC(=O)c1ccc(S(=O)(=O)N(CCO)Cc2ccccc2)n1C`, the activation was 6.61%.
Regarding `O=C(CSc1nc2ccccc2s1)c1cc2ccccc2o1`, the activation is 14.8% (active).
As for `COc1ccc(CCNC(=O)COC(=O)c2cc(=O)[nH]c3ccccc23)cc1`, the activation was 93% (active).
The value for `O=C(O)CN1C(=O)c2cccc3c(Br)ccc1c23` was 89% (active); that for `CNc1ccccc1C(C)(C)c1cc(C)[nH]n1` was 28.3% (active); that for `Oc1c(N=NC(=S)Nc2ccccc2F)c2ccccc2n1Cc1ccc(F)cc1` was 3.17%.
`CCN1C(=O)/C(=C/C=C2\N(CC)c3cc(S(=O)(=O)N(C)C)ccc3N2c2ccccc2)SC1=S`: the activation is 10.6%.
As to `Cc1ccc(/C=C/c2ccc(N(C)C)cc2)[n+](C)c1`, the activation was 9.58%.
Consider `COc1cc(-c2c(-c3ccc4c(c3)OCO4)noc2C)ccc1F`, for which the activation is 37.8% (active).
Take `Cc1ccccc1N(CC(N)=O)S(C)(=O)=O`: the activation is 4.33%.
Take `C#Cc1ccc([C@@H]2C=C(C(=O)OCC=C)O[C@H](OCCCCO)C2)cc1`: the activation is 9.72%.
Regarding `Cc1ccsc1C1NC(=O)c2c(sc3c2CCN(C)C3)N1` (centres undefined), the activation was 63.1% (active).
Turning to `Cc1nn(-c2ccccc2)c(Cl)c1C(=O)NC1CCCCC1`, the activation is 20.7% (active).
Consider `CC1=CN2C(=N)/C(=C/c3ccc([N+](=O)[O-])o3)C(=O)N=C2S1`, for which the activation is 14.5% (active).
Then `Cc1cc(Cl)ccc1OCC(=O)Nc1nc(-c2cccs2)cs1`, with -1.8%; and `O=C(c1ccccn1)N(Cc1cccs1)C1(C(=O)NC2CCCCC2)CCCCC1`, with 1.46%; and `O=[N+]([O-])c1ccc(NN=Cc2cccc3ccccc23)nc1`, with 31.4% (active).
In the case of `COc1ccc2[nH]c(C)c(CCN(Cc3cccs3)C(=S)Nc3ccc(F)cc3)c2c1`, the activation was 12.4% (active).
For the molecule `COc1ccc(C(=O)OC/C(O)=C(\C#N)c2nc3ccccc3[nH]2)cc1S(=O)(=O)N1CCOCC1`, the activation is -0.63%.
Take `COc1ccc2nc(C)c3cc(C)oc3c2c1`: the activation was 71.2% (active).
Take `Cc1ccc(S(=O)(=O)c2c(N)n(Cc3ccco3)c3nc4ccccc4nc23)cc1`: the activation was 8.53%.
The value for `CCOC(=O)/C(C#N)=C(C)/C=C1\Sc2ccccc2N1CC` was 11.9% (active).
Turning to `Cc1cc(O)c(CN(C)C)c2c1C(=O)/C(=C/c1ccco1)O2`, the activation was 8.55%.
In the case of `CN1CC=C2C(C#N)=C(N)C(C#N)(C#N)C(c3ccsc3)C2C1` (centres undefined), the activation was 7.36%.
As for `CC1=C(C(=O)OCCCCCl)C(c2cc3c(cc2Br)OCO3)NC(=O)N1` (centres undefined), the activation was 7.44%.
`CCCCCCc1cc2cc(-c3nnc(-c4ccccc4)o3)c(=O)oc2cc1O`: the activation was 4.49%.
The value for `CCOc1ccccc1C1C(C#N)=C(N)SC(N)=C1C#N` was 5.25%; that for `CCN1/C(=C\c2ccc3ccccc3[n+]2CC)Sc2cc(C)ccc21` was 57.9% (active); that for `COc1ccc(/C(O)=C2\C(=O)C(=O)N(Cc3ccco3)C2c2cc(OC)ccc2OC)cc1` (centres undefined) was 10.9%.
